Test results taken from publication PMC6354736 (iScience, 2019).

Columns and labels:
OCT4 = test: NCCIT-OCT4 response element-driven luciferase reporter assay; type: cell-based, human; settings: for induction of OCT4 expression in NCCIT-OCT4 reporter cell line: histone demethylase inhibitors incubated for 48 h
LSD1 = LSD1 (Homo sapiens, UniProt O60341); test: LSD1 activity/inhibition assay; type: biochemical
NANOG = test: NCCIT-NANOG response element-driven luciferase reporter assay; type: cell-based, human
KDM5 = KDM5 demethylase activity/inhibition assay; type: biochemical
KDM5D = test: Demethylase assay on KDM5D immunoprecipitated from cells; type: biochemical
KDM5C = KDM5C (Homo sapiens, UniProt P41229); test: Demethylase assay on KDM5C immunoprecipitated from cells; type: biochemical
KDM5C, sequence (P41229 whole entry): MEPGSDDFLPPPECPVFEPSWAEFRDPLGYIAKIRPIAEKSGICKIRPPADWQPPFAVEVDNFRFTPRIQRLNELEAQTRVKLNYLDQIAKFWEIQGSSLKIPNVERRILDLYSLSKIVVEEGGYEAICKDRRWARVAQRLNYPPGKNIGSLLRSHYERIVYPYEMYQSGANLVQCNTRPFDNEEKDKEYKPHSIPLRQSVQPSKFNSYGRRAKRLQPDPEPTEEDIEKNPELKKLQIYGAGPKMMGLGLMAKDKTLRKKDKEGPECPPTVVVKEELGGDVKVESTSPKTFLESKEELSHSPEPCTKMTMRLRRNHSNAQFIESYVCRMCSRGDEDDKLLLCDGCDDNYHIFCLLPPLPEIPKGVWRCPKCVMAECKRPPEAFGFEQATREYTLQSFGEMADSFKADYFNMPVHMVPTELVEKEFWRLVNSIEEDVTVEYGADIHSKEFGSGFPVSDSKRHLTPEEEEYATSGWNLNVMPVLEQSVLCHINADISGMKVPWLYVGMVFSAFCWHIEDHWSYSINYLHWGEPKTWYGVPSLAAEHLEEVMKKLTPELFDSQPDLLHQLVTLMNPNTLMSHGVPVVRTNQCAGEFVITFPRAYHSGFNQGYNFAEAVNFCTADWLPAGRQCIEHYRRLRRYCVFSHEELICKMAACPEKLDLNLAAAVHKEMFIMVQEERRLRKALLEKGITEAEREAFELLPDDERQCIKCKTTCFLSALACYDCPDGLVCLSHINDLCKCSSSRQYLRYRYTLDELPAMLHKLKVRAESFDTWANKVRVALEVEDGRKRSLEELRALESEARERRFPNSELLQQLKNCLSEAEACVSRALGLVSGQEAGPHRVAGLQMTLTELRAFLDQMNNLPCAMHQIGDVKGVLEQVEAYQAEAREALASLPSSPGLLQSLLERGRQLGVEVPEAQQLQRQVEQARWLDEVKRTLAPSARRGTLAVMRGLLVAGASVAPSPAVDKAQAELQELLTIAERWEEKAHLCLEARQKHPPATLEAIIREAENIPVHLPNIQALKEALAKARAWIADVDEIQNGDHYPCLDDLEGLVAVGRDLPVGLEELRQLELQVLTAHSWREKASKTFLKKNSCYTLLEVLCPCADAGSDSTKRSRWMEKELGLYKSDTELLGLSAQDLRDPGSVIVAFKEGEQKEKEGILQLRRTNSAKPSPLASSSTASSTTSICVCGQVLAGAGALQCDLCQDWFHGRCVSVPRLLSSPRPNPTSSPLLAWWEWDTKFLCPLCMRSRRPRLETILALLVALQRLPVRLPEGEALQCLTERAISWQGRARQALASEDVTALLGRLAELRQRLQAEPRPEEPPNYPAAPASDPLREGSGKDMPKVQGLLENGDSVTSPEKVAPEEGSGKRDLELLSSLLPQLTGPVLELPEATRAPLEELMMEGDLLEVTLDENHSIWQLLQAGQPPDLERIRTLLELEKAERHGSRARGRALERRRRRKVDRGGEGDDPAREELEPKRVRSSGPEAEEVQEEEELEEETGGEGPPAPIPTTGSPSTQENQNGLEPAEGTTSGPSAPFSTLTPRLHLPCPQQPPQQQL

human fibroblasts = test: qRT-PCR of reprogramming-associated genes in human fibroblasts; type: cell-based
KDM4 = KDM4 demethylase activity/inhibition assay; type: biochemical
[1] = tested on: human primary fibroblasts; test: OSKM episomal reprogramming, TRA-1-60+ colonies counting; type: cell-based
Method in brief: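 Human primary fibroblasts, including OSKM-resistant lines and fibroblasts carrying an LTR7-EGFP promoter reporter, transfected with episomal OSKM with or without test compound; OSKM-only fibroblasts serve as comparison. ESC-like colonies stained for TRA-1-60, and reprogramming efficiency taken as the count of TRA-1-60-positive colonies.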

hPSCs = test: Viability and maintenance of hPSCs after single cell expansion; type: cell-based, human; settings: 10 μM
methylated H3K4 = test: In vitro H3K4 methylation assay; type: biochemical; settings: micromolar concentrations

Clc1ccc(N/N=C(\c2ccccc2)c2ccccn2)nc1 [JIB-04]
induction of OCT4 expression in NCCIT-OCT4 reporter cell line (OCT4): 5 fold

Cc1ccc(-c2cn3cc(C)ccc3n2)cc1 [O4I3, 6-methyl-2-(p-tolyl)imidazo[1,2-a]pyridine]
inhibition of LSD1 activity (LSD1): could not be detected
inhibitory effect on LSD1 (LSD1; even at a concentration of 100 μM): hardly detected
induction of NANOG (NANOG; NCCIT-NANOG reporter cells, low nanomolar doses, compared with untreated cells): ~10 fold
IC50 (KDM5; read-out: KDM5 IC50, whole-cell nuclear extraction): 0.79 nM
induction of OCT4 (OCT4; NCCIT-OCT4 reporter cells, low nanomolar doses, compared with untreated cells): ~10 fold
fold less potent IC50 on KDM5D than on KDM5A (KDM5D): 20 fold
fold less potent IC50 on KDM5C than on KDM5A (KDM5C): 40 fold
increase of CDH1 mRNA (human fibroblasts; human fibroblasts): about 100 fold
induction of NANOG mRNA (human fibroblasts; human fibroblasts): approximately 10 fold
increase of SOX2 mRNA (human fibroblasts; human fibroblasts, 50 nM): about 100 fold
induction of OCT4 mRNA (human fibroblasts; human fibroblasts, 50 nM): approximately 10 fold
CDH1 mRNA level versus hPSCs (human fibroblasts; treated human fibroblasts): approximately 10%
NANOG mRNA level versus hPSCs (human fibroblasts; treated human fibroblasts): ~1%
OCT4 mRNA level versus hPSCs (human fibroblasts; treated human fibroblasts): ~0.1%
SOX2 mRNA level versus hPSCs (human fibroblasts; treated human fibroblasts): ~1%
IC50 (KDM4; read-out: KDM4 IC50, whole-cell nuclear extraction): 249 nM
increase of the number of TRA-1-60-positive colonies ([1]; 50 nM added to OSKM, HF1 and HF2, compared with OSKM-only-treated fibroblasts): 10–20 times
iPSC-like colonies in fibroblasts resistant to OSKM-mediated reprogramming ([1]; HFF-LTR7-EGFP and HF4, with OSKM): appeared
episome-based reprogramming efficiency ([1]; with compound, from ∼0.01% without): ~0.1%

Cc1ccc(-c2nc3ccc(C)cn3c2CC(=O)N(C)C)cc1 [zolpidem, reference compound]
inhibition of LSD1 activity (LSD1): could not be detected
induction in NCCIT-NANOG reporter cells (NANOG; 10 μM, 48 h): ~2 fold
inhibition of KDM5 (KDM5; micromolar concentrations): inhibited
induction in NCCIT-OCT4 reporter cells (OCT4; 10 μM, 48 h): ~2 fold
maintenance of iPSCs (hPSCs): promoted the maintenance
inhibition of KDM4 (KDM4; micromolar concentrations): inhibited
protection of H3K4 methylation (methylated H3K4): protected
iPSC-like colonies in fibroblasts resistant to OSKM-mediated reprogramming ([1]; 10 μM, with OSKM): appeared

CC(C)c1c(-c2ccccc2)[nH]c2c(C#N)cnn2c1=O [CPI-455]
induction of OCT4 expression in NCCIT-OCT4 reporter cell line (OCT4): 3 fold
